Measurements: ChEMBL document CHEMBL1125193, “3-(5-Alkyl-4-hydroxy-3-methoxy-1-naphthalenyl)-2-methyl-2-propenoic acids as orally active inhibitors of IL-1 generation” (J Med Chem, 1991)

Assays:
Rattus norvegicus [1] = organism: Rattus norvegicus; test: Percent swelling was measured on untreated rat paw at different dosage forms; assay type: functional
How it was run: (§1)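 Rat adjuvant arthritis. Compound given orally once daily from first day of adjuvant treatment at 12.5-100 mg/kg. Adjuvant-untreated paw swelling measured by plethysmometer on day 15; inhibition versus control. Mean ± SEM of 6-10 animals.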

Rattus norvegicus [2] = organism: Rattus norvegicus; test: Percent inhibition was measured on untreated rat paw at different dosage forms; assay type: functional; how it was run: as §1
Homo sapiens = organism: Homo sapiens; test: Concentration to inhibit human monocyte in blood (IL 1 Generation); assay type: functional
How it was run: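 Human monocytes stimulated with LPS ± compound; IL-1 by LAF assay, quantified against a recombinant human IL-1 standard curve. IC50 by least-squares method, mean of two or more experiments.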

[3] = Area under curve was measured from the graph obtained from concentration Vs time after oral administration to male F344 rats; assay type: ADME, organism-based; details: F344, rat, in vivo
How it was run: (§2)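 Plasma AUC over 0-4 h from concentration-time course after a single oral dose of 50 mg/kg to male F344 rats; mean ± SEM, 2-3 rats per compound.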

Rattus norvegicus [4] = test: Percent inhibition was measured on untreated rat paw at a dose of 12.5 mg/kg; assay type: functional; how it was run: as §1
[5] = Half life was measured as time taken to reach the half of the initial dose in the blood after oral administration to male F344 rats; assay type: ADME, organism-based; details: F344, rat
How it was run: (§3)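 Plasma half-life after a single oral dose of 50 mg/kg to male F344 rats; mean ± SEM, 2-3 rats per compound.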

Rattus norvegicus [6] = test: Percent inhibition was measured on untreated rat paw at a dose of 25 mg/kg; assay type: functional; how it was run: as §1
Rattus norvegicus [7] = test: Percent inhibition was measured on untreated rat paw at a dose of 100 mg/kg; assay type: functional; how it was run: as §1
[8] = C6h was measured as concentration obtained after 6 hr of oral administration in air pouch exudate after oral administration to male F344 rats; assay type: ADME, organism-based; details: F344, rat, read-out: C6h
How it was run: (§4)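 Male F344 rats given 50 mg/kg orally; drug measured in air-pouch exudate, with concentration at 6 h post-dose and exudate half-life derived; mean ± SEM of 5 rats.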

Rattus norvegicus [9] = test: Percent swelling was measured on untreated rat paw at a dose of 50 mg/kg; assay type: functional; how it was run: as §1
Rattus norvegicus [10] = test: Percent swelling was measured on untreated rat paw at a dose of 100 mg/kg; assay type: functional; how it was run: as §1
Rattus norvegicus [11] = test: Percent inhibition was measured in vivo by air pouch model on five rats by oral administration at 200 uM; assay type: functional
How it was run: (§5)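 Rat CMC-LPS air-pouch model, 5 rats per group. Compound given orally in 0.5% methyl cellulose 2 h before LPS at 200, 50 or 25 mg/kg. Exudate collected 4 h after LPS; extra- and intracellular IL-1 by LAF assay against recombinant human IL-1α standard.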

Rattus norvegicus [12] = test: Percent swelling was measured on untreated rat paw at a dose of 25 mg/kg; assay type: functional; how it was run: as §1
Rattus norvegicus [13] = test: Percent swelling was measured on untreated rat paw at a dose of 12.5 mg/kg; assay type: functional; how it was run: as §1
Rattus norvegicus [14] = test: Percent inhibition was measured in vivo by air pouch model on five rats by oral administration at 25 uM; assay type: functional; details: in the assay text read “25 mg/kg” for “25 uM”; how it was run: as §5
Rattus norvegicus [15] = test: Percent inhibition was measured by in vivo by air pouch model on five rats by local administration at 100 uM; assay type: functional
How it was run: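 Rat CMC-LPS air-pouch model, 5 rats per group. Compound dissolved in 5% EtOH-RPMI 1640 with 30% heat-inactivated autologous serum, given locally to 100 μM final exudate concentration at 30 min before and just before LPS. Exudate collected 4 h after LPS; IL-1 by LAF assay against recombinant human IL-1α standard.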

Rattus norvegicus [16] = test: Percent inhibition was measured on untreated rat paw at a dose of 50 mg/kg; assay type: functional; how it was run: as §1
Rattus norvegicus [17] = test: Percent inhibition was measured in vivo by air pouch model on five rats by oral administration at 50 uM; assay type: functional; details: in the assay text read “50 mg/kg” for “50 uM”; how it was run: as §5
[18] = Half life was measured as time taken to reach the half of the initial dose in air pouch exudate after oral administration to male F344 rats; assay type: ADME, organism-based; details: F344, rat; how it was run: as §4
Rattus norvegicus [19] = organism: Rattus norvegicus; test: Concentration to inhibit rat macrophase […] (IL 1 Generation); assay type: functional
How it was run: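 Rat (Fisher) peritoneal macrophages elicited by i.p. 2.5% glycogen and harvested after 4 days. Adherent cells (0.5 × 10^6/well, RPMI 1640 + 1% heat-inactivated normal rat serum, 1.5 h at 37 °C) cultured 4 h with LPS 1 ng/mL ± compound. Intracellular IL-1 by LAF assay against recombinant human IL-1α standard; IC50 by least squares, mean of duplicates.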

[20] = C6h was measured as concentration obtained after 6 hr of oral administration in air pouch exudate; assay type: ADME; details: read-out: C6h; how it was run: as §4
[21] = Area under curve was measured from the graph obtained from concentration Vs time; assay type: ADME; how it was run: as §2
[22] = Half life was measured as time taken to reach the half of the initial dose in air pouch exudate; assay type: ADME; how it was run: as §4
[23] = Half life was measured as time taken to reach the half of the initial dose in the blood; assay type: ADME, tissue-based; how it was run: as §3
[24] = in the assay text read “200 mg/kg” for “200 uM”
[25] = in the assay text read “at 200 mg/kg” for “at 200 uM”

**Q.** With `COc1ccc2c(c1)c(CC(=O)O)c(C)n2C(=O)c1ccc(Cl)cc1` [INDOMETHACIN] as the compound, how does the Swelling (Rattus norvegicus [1]) read?
**A.** Its Swelling is 28.8%.

**Q.** And the Inhibition (Rattus norvegicus [2])?
**A.** Its Inhibition is 47.8%.

**Q.** Which IC50 (Homo sapiens) does the source give for `CCc1cccc2c(/C=C(/C)C(=O)O)cc(OC)c(O)c12` here?
**A.** Its IC50 is 3000 nM.

**Q.** What about the AUC [3] of the same compound?
**A.** Its AUC is 418 µg·h/mL.

**Q.** And the inhibition in vivo at 12.5 mg/kg (Rattus norvegicus [4])?
**A.** Its inhibition in vivo at 12.5 mg/kg is 20.1%.

**Q.** And the half-life [5]?
**A.** The half-life was 1.72 h.

**Q.** What about the inhibition in vivo at 25 mg/kg (Rattus norvegicus [6]) of the same compound?
**A.** Its inhibition in vivo at 25 mg/kg is 34.1%.

**Q.** What about the inhibition in vivo at 100 mg/kg (Rattus norvegicus [7]) of the same compound?
**A.** The inhibition in vivo at 100 mg/kg was 51.4%.

**Q.** What about the concentration at 6 h [8] of the same compound?
**A.** The concentration at 6 h was 8760 ng/mL.

**Q.** And the Swelling (Rattus norvegicus [9])?
**A.** The Swelling was 33.8%.

**Q.** What about the Swelling (Rattus norvegicus [10]) of the same compound?
**A.** The Swelling was 26.8%.

**Q.** And the Inhibition (Rattus norvegicus [11]; [24])?
**A.** Its Inhibition is 91%.

**Q.** What about the Swelling (Rattus norvegicus [12]) of the same compound?
**A.** Its Swelling is 36.4%.

**Q.** And the Swelling (Rattus norvegicus [13])?
**A.** The Swelling was 44.1%.

**Q.** And the Inhibition (Rattus norvegicus [14])?
**A.** Its Inhibition is 40%.

**Q.** What about the Inhibition (Rattus norvegicus [15]) of the same compound?
**A.** The Inhibition was 94%.

**Q.** And the inhibition in vivo at 50 mg/kg (Rattus norvegicus [16])?
**A.** Its inhibition in vivo at 50 mg/kg is 38.8%.

**Q.** What about the Inhibition (Rattus norvegicus [17]) of the same compound?
**A.** The Inhibition was 65%.

**Q.** What about the half-life [18] of the same compound?
**A.** The half-life was 4.15 h.

**Q.** And the IC50 (Rattus norvegicus [19])?
**A.** Its IC50 is 1400 nM.

**Q.** Which IC50 (Homo sapiens) does the source give for `CCCc1cccc2c(/C=C(\C)C(=O)O)cc(OC)c(O)c12` here?
**A.** The IC50 was 1000 nM.

**Q.** And the AUC [3]?
**A.** Its AUC is 60.4 µg·h/mL.

**Q.** What about the half-life [5] of the same compound?
**A.** Its half-life is 1.07 h.

**Q.** What about the Inhibition (Rattus norvegicus [11]; [25]) of the same compound?
**A.** Its Inhibition is 67%.

**Q.** And the Inhibition (Rattus norvegicus [15])?
**A.** Its Inhibition is 91%.

**Q.** And the Inhibition (Rattus norvegicus [17])?
**A.** Its Inhibition is 4%.

**Q.** And the IC50 (Rattus norvegicus [19])?
**A.** Its IC50 is 1000 nM.

**Q.** For `CCc1cccc2c(/C=C(\C)C(=O)O)cc(OC)c(O)c12`, which IC50 (Homo sapiens) is on record?
**A.** The IC50 was 4800 nM.

**Q.** What about the AUC [3] of the same compound?
**A.** The AUC was 108 µg·h/mL.

**Q.** And the half-life [5]?
**A.** Its half-life is 0.44 h.

**Q.** What about the Inhibition (Rattus norvegicus [11]; [25]) of the same compound?
**A.** Its Inhibition is 36%.

**Q.** And the Inhibition (Rattus norvegicus [15])?
**A.** The Inhibition was 85%.

**Q.** And the IC50 (Rattus norvegicus [19])?
**A.** The IC50 was 2000 nM.

**Q.** For `CCCc1cccc2c(/C=C(/C)C(=O)O)cc(OC)c(O)c12`, which IC50 (Homo sapiens) is on record?
**A.** The IC50 was 1000 nM.

**Q.** And the inhibition in vivo at 12.5 mg/kg (Rattus norvegicus [4])?
**A.** The inhibition in vivo at 12.5 mg/kg was 17%.

**Q.** What about the inhibition in vivo at 25 mg/kg (Rattus norvegicus [6]) of the same compound?
**A.** The inhibition in vivo at 25 mg/kg was 8%.

**Q.** And the concentration at 6 h [20]?
**A.** The concentration at 6 h was 1940 ng/mL.

**Q.** And the AUC [21]?
**A.** The AUC was 189 µg·h/mL.

**Q.** And the inhibition in vivo at 100 mg/kg (Rattus norvegicus [7])?
**A.** Its inhibition in vivo at 100 mg/kg is 53.6%.

**Q.** What about the Swelling (Rattus norvegicus [9]) of the same compound?
**A.** The Swelling was 29.5%.

**Q.** And the Swelling (Rattus norvegicus [10])?
**A.** Its Swelling is 25.6%.

**Q.** And the Inhibition (Rattus norvegicus [11]; [24])?
**A.** Its Inhibition is 86%.

**Q.** What about the Swelling (Rattus norvegicus [12]) of the same compound?
**A.** The Swelling was 50.8%.

**Q.** And the Swelling (Rattus norvegicus [13])?
**A.** Its Swelling is 45.8%.

**Q.** And the Inhibition (Rattus norvegicus [15])?
**A.** Its Inhibition is 87%.

**Q.** And the half-life [22]?
**A.** The half-life was 2.05 h.

**Q.** And the half-life [23]?
**A.** Its half-life is 1.07 h.

**Q.** What about the inhibition in vivo at 50 mg/kg (Rattus norvegicus [16]) of the same compound?
**A.** Its inhibition in vivo at 50 mg/kg is 46.6%.

**Q.** What about the Inhibition (Rattus norvegicus [17]) of the same compound?
**A.** Its Inhibition is 33%.

**Q.** And the IC50 (Rattus norvegicus [19])?
**A.** The IC50 was 1100 nM.
